By IC50 is commonly meant the concentration needed to halve the response being measured.

This assay deals with Prolyl endopeptidase (Sus scrofa, UniProt P23687). The experiment in a line: In vitro inhibitory activity against prolyl endopeptidase (PEP). The method in brief: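 Pig kidney PEP, partially purified. Substrate Z-Gly-Pro-p-nitroanilide at 0.26 mM in dioxane with 0.2 M phosphate buffer. Inhibitor is added in DMSO over a range of concentrations, then enzyme (0.05 units/mL). Incubation 20 min at 37 °C, with p-nitroaniline read at 405 nm. IC50 (n = 3-6) is estimated from the inhibitor concentration vs activity curve.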
Chain of Prolyl endopeptidase (P23687 whole entry): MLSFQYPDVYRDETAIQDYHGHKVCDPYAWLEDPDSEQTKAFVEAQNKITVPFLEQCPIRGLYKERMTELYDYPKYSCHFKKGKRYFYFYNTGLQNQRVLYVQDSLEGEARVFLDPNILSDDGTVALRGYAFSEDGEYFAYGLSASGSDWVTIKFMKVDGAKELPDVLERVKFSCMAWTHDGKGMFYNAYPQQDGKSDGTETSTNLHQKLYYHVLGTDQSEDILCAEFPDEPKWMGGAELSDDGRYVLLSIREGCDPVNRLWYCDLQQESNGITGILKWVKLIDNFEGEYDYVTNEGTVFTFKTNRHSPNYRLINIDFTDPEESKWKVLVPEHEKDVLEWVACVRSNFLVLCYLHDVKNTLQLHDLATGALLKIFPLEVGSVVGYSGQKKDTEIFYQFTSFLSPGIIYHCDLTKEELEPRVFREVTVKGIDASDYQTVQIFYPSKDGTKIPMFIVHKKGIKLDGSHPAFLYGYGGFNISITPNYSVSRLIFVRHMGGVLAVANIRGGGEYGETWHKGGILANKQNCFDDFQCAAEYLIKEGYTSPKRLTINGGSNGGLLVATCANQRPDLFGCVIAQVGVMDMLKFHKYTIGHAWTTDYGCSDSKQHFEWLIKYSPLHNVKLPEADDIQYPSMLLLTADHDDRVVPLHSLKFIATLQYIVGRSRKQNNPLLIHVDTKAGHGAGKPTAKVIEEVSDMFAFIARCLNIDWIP
In the case of `O=C(c1nc2ccccc2s1)[C@@H]1CCCN1C(=O)[C@@H]1CCCN1C(=O)CCCc1ccccc1`, inhibition was half-maximal at 4 nM (IC50).
The compound `O=C(c1cncs1)[C@@H]1CCCN1C(=O)[C@@H]1CCCN1C(=O)CCCc1ccccc1` displayed an IC50 of 1090 nM.
In the case of `O=C(c1ccc[nH]1)[C@@H]1CCCN1C(=O)[C@@H]1CCCN1C(=O)CCCc1ccccc1` it was 21300 nM.
In the case of `O=C(c1ncc[nH]1)[C@@H]1CCCN1C(=O)[C@@H]1CCCN1C(=O)CCCc1ccccc1` it was 9 nM.
In the case of `O=C(c1cccnc1)[C@@H]1CCCN1C(=O)[C@@H]1CCCN1C(=O)CCCc1ccccc1` it was 2290 nM; in that of `O=C(c1ccccn1)[C@@H]1CCCN1C(=O)[C@@H]1CCCN1C(=O)CCCc1ccccc1`, 6.9 nM; in that of `O=C(c1cscn1)[C@@H]1CCCN1C(=O)[C@@H]1CCCN1C(=O)CCCc1ccccc1`, 6.2 nM.
In the case of `O=C(c1nc2ccccc2s1)[C@@H]1CCCN1C(=O)[C@@H]1CCCN1C(=O)OCc1ccccc1`, the concentration for half-maximal inhibition (IC50) amounted to 5 nM.
In the case of `O=C([C@@H]1CCCN1C(=O)CCCc1ccccc1)N1CCCC1C(O)c1nccs1` (some centres not stated) it was 16100 nM; in that of `O=C(c1nc2ccccc2o1)[C@@H]1CCCN1C(=O)[C@@H]1CCCN1C(=O)CCCc1ccccc1`, 5.6 nM; in that of `O=C(c1cccs1)[C@@H]1CCCN1C(=O)[C@@H]1CCCN1C(=O)OCc1ccccc1`, 2020 nM.
As to `O=C(C1=NCCS1)[C@@H]1CCCN1C(=O)[C@@H]1CCCN1C(=O)CCCc1ccccc1`, the IC50 came out at 3.8 nM.
In the case of `O=C(c1nc2ncccc2o1)[C@@H]1CCCN1C(=O)[C@@H]1CCCN1C(=O)CCCc1ccccc1` it was 5.5 nM.
In the case of `O=C(c1cccs1)[C@@H]1CCCN1C(=O)[C@@H]1CCCN1C(=O)CCCc1ccccc1` it was 1260 nM; in that of `O=C(c1cncnc1)[C@@H]1CCCN1C(=O)[C@@H]1CCCN1C(=O)CCCc1ccccc1`, 61 nM.
In the case of `CCOC(=O)C(=O)C1CCCN1C(=O)[C@@H]1CCCN1C(=O)CCCc1ccccc1` (some centres not stated) it was 10.3 nM; in that of `O=C(c1nccs1)C1CCCN1C(=O)C1CCCN1C(=O)OCc1ccccc1` (configuration not stated), 8.5 nM.

The values are drawn from ChEMBL document CHEMBL1127369, “Synthesis and structure-activity relationships of peptidyl alpha-keto heterocycles as novel inhibitors of prolyl endopeptidase” (J Med Chem, 1994).
